# Measured values as given in ChEMBL document CHEMBL1144782, “Isoindolo[2,1-a]quinoxaline derivatives, novel potent antitumor agents with dual inhibition of tubulin polymerization and topoisomerase I” (2008).
# Several values for one entry are separate records, joined by “and”; a condition that tells them apart may be missing. Equal values may be shown once.
# Experiments:
# NCI-H226 = test: Antitumor activity against human NCI-H226 cells; format: functional; details: for TGI: read-out: pTGI (converted)
# Method in brief: (§1)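 Run by the NCI in its in vitro disease-oriented screen of about 60 human tumour cell lines. For each line it reports pGI50 (50% net growth inhibition), pTGI (total growth inhibition) and pLC50 (50% net cell death), each as –log molar concentration. Where an effect was not reached within the tested range, the highest tested concentration was used.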
# [1] = Antitumor activity against human NCI-H322 cells; format: functional; details: for TGI: read-out: pTGI (converted); method in brief: as §1
# NCI-H460 = test: Antitumor activity against human NCI-H460 cells; format: functional; details: for CC50: read-out: Log LC50 (the source's name) (converted); for TGI: read-out: pTGI (converted); method in brief: as §1
# COLO 205 = test: Antitumor activity against human COLO205 cells; format: functional; details: for TGI: read-out: pTGI (converted); method in brief: as §1
# HCT-15 = test: Antitumor activity against human HCT15 cells; format: functional; details: for CC50: read-out: Log LC50 (the source's name) (converted); for TGI: read-out: pTGI (converted); method in brief: as §1
# HT-29 = test: Antitumor activity against human HT29 cells; format: functional; details: for TGI: read-out: pTGI (converted); method in brief: as §1
# SW-620 = test: Antitumor activity against human SW620 cells; format: functional; details: for CC50: read-out: Log LC50 (the source's name) (converted); for TGI: read-out: pTGI (converted)
# Method in brief: (§2)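 NCI 60-cell-line screen. Parameters were GI50 (50% net growth inhibition), TGI and LC50, each reported as –log molar concentration. Where an effect was not reached within the tested range, the highest tested concentration was used in the calculation.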
# SNB-75 = test: Antitumor activity against human SNB75 cells; format: functional; details: for TGI: read-out: pTGI (converted); method in brief: as §1
# Malme-3M = test: Antitumor activity against human MALME3M cells; format: functional; details: for CC50: read-out: Log LC50 (the source's name) (converted); for TGI: read-out: pTGI (converted); method in brief: as §1
# SK-MEL-2 = test: Antitumor activity against human SKMEL2 cells; format: functional; details: for TGI: read-out: pTGI (converted); method in brief: as §1
# OVCAR-3 = test: Antitumor activity against human OVCAR-3 cells; format: functional; details: for TGI: read-out: pTGI (converted); method in brief: as §1
# 786-0 = test: Antitumor activity against human 786-0 cells; format: functional; details: for CC50: read-out: Log LC50 (the source's name) (converted); for TGI: read-out: pTGI (converted); method in brief: as §1
# Tubulin (Sus scrofa) = Tubulin (Sus scrofa) (UniProt P02554+P02550); test: Inhibition of pig brain tubulin polymerization
# Chain of Tubulin (Sus scrofa) (P02550 whole entry, looked up): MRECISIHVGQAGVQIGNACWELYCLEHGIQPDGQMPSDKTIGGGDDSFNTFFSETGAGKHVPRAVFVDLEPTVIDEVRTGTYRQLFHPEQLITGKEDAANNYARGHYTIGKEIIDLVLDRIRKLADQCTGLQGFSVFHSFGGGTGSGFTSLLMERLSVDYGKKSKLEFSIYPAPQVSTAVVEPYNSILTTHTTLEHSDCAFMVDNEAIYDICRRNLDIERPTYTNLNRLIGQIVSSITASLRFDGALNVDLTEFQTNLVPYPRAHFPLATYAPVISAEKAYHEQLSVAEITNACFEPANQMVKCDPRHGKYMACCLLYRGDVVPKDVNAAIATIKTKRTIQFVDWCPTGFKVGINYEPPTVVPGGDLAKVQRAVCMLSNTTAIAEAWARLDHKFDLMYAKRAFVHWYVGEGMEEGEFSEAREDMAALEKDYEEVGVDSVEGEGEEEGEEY
# Chain of Tubulin (Sus scrofa) (P02554 whole entry, looked up): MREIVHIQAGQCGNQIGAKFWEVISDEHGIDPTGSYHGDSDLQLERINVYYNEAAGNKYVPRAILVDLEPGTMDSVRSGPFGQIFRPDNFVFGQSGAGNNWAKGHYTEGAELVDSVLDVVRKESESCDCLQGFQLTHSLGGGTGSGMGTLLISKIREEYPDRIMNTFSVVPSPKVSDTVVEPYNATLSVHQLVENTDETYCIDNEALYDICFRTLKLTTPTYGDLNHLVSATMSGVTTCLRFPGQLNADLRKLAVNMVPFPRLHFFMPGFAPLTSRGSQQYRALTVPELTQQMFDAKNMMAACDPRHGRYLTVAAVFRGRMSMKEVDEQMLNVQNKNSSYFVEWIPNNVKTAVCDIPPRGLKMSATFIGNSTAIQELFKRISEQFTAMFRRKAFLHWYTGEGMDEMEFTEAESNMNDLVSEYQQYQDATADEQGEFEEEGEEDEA
# BT-549 = test: Antitumor activity against human BT549 cells; format: functional; details: for TGI: read-out: pTGI (converted); method in brief: as §1
# MCF7 [2] = test: Cell viability against human MCF7 cells at 10 uM; format: functional
# CCRF-CEM [3] = test: Antitumor activity against human CCRF-CEM cells; format: functional; details: for TGI: read-out: pTGI (converted); method in brief: as §1
# EKVX = test: Antitumor activity against human EKVX cells; format: functional; details: for TGI: read-out: pTGI (converted); method in brief: as §1
# SN12C = test: Antitumor activity against human SN12C cells; format: functional; details: for TGI: read-out: pTGI (converted); method in brief: as §1
# TK-10 = test: Antitumor activity against human TK10 cells; format: functional; details: for CC50: read-out: Log LC50 (the source's name) (converted); for TGI: read-out: pTGI (converted); method in brief: as §2
# PC-3 = test: Antitumor activity against human PC3 cells; format: functional; details: for TGI: read-out: pTGI (converted); method in brief: as §1
# DU-145 = test: Antitumor activity against human DU145 cells; format: functional; details: for CC50: Homo sapiens, DU-145, read-out: Log LC50 (the source's name) (converted); method in brief: as §1
# NCI/ADR-RES = test: Antitumor activity against human NCI/ADR-RES cells; format: functional; details: for TGI: read-out: pTGI (converted); method in brief: as §1
# MCF7 [4] = test: Growth inhibition of human MCF7 cells after 72 hrs by MTT assay; format: functional; details: MCF7, 72 h
# Method in brief: (§3)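 Growth inhibition by MTT after 72 h incubation. Resistant sublines: LoVoDoxo and MCF-7 MDR were kept in 0.1 µg/mL doxorubicin; CEMVbl-100 was selected against vinblastine. GI50 given as mean ± SEM of three independent experiments. Resistance index is resistant-line GI50 over parental GI50.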
# MCF7 [5] = test: Growth inhibition of human multidrug-resistant MCF7 cells after 72 hrs by MTT assay; format: functional; details: MCF7, 72 h; method in brief: as §3
# MCF7 [6] = test: Resistance index, Ratio of GI50 for human multidrug-resistant MCF7 cells to GI50 for human MCF7 cells; format: functional; method in brief: as §3
# CCRF-CEM [7] = test: Growth inhibition of human CEM cells after 72 hrs by MTT assay; format: functional; method in brief: as §3
compound,measurement,setting,value
Cc1cccc2c1[nH]c(=O)c1c3ccccc3cn21,GI50,NCI-H226,3.24 µM
same,LC50 (50% net cell kill),NCI-H226,> 100 µM
same,TGI,NCI-H226,27.5 µM
same,GI50,[1],13.5 µM
same,LC50 (50% net cell death),[1],> 100 µM
same,TGI,[1],45.7 µM
same,GI50,NCI-H460,1.91 µM
same,CC50,NCI-H460,31.6 µM
same,TGI,NCI-H460,10 µM
same,GI50,COLO 205,7.41 µM
same,LC50,COLO 205,> 100 µM
same,TGI,COLO 205,34.7 µM
same,GI50,HCT-15,5.25 µM
same,CC50,HCT-15,> 100 µM
same,TGI,HCT-15,31.6 µM
same,GI50,HT-29,2.19 µM
same,LC50,HT-29,36.3 µM
same,TGI,HT-29,13.2 µM
same,GI50,SW-620,5.75 µM
same,CC50,SW-620,42.7 µM
same,TGI,SW-620,17.8 µM
same,GI50,"SNB-75; Homo sapiens, SNB-75",30.9 µM
same,LC50,"SNB-75; Homo sapiens, SNB-75",> 100 µM
same,TGI,"SNB-75; Homo sapiens, SNB-75",> 100 µM
same,GI50,Malme-3M,8.32 µM
same,CC50,Malme-3M,67.6 µM
same,TGI,Malme-3M,24.5 µM
same,GI50,SK-MEL-2,14.5 µM
same,LC50,SK-MEL-2,> 100 µM
same,TGI,SK-MEL-2,> 100 µM
same,GI50,OVCAR-3,4.79 µM
same,LC50 (50% net cell death),OVCAR-3,> 100 µM
same,TGI,OVCAR-3,28.2 µM
same,GI50,786-0,5.89 µM
same,CC50,786-0,> 100 µM
same,TGI,786-0,32.4 µM
same,Activity,Tubulin (Sus scrofa),> 10 µM
same,GI50,BT-549,12 µM
same,LC50 (50% net cell kill),BT-549,> 100 µM
same,TGI,BT-549,58.9 µM
same,Activity,MCF7 [2],27%
same,GI50,CCRF-CEM [3],1.2 µM
same,LC50,CCRF-CEM [3],74.1 µM
same,TGI,CCRF-CEM [3],12.6 µM
same,GI50,EKVX,5.62 µM
same,LC50 (50% net cell kill),EKVX,> 100 µM
same,TGI,EKVX,44.7 µM
same,GI50,SN12C,1.82 µM
same,LC50,SN12C,> 100 µM
same,TGI,SN12C,19.1 µM
same,GI50,TK-10,26.9 µM
same,CC50,TK-10,> 100 µM
same,TGI,TK-10,87.1 µM
same,GI50,PC-3,3.89 µM
same,LC50 (50% net cell death),PC-3,> 100 µM
same,TGI,PC-3,44.7 µM
same,GI50,DU-145,5.25 µM and 17.4 µM
same,CC50,DU-145,41.7 µM
same,GI50,NCI/ADR-RES,12 µM
same,LC50,NCI/ADR-RES,> 100 µM
same,TGI,NCI/ADR-RES,34.7 µM
same,GI50,MCF7 [4],3.7 µM
same,GI50,MCF7 [5],8.1 µM
same,RatioGI50,MCF7 [6],2.2
same,GI50,CCRF-CEM [7],2.9 µM
O=c1[nH]c2ccccc2n2cc3ccccc3c12,GI50,NCI-H226,2.88 µM
same,LC50 (50% net cell kill),NCI-H226,55 µM
same,TGI,NCI-H226,13.8 µM
same,GI50,[1],24 µM
same,LC50 (50% net cell death),[1],89.1 µM
same,TGI,[1],46.8 µM
same,GI50,NCI-H460,7.76 µM
same,CC50,NCI-H460,> 100 µM
same,TGI,NCI-H460,> 100 µM
same,GI50,COLO 205,4.57 µM
same,LC50,COLO 205,> 100 µM
same,TGI,COLO 205,> 100 µM
same,GI50,HCT-15,3.31 µM
same,CC50,HCT-15,93.3 µM
same,TGI,HCT-15,18.6 µM
same,GI50,HT-29,4.37 µM
same,LC50,HT-29,> 100 µM
same,TGI,HT-29,> 100 µM
same,GI50,SW-620,3.72 µM
same,CC50,SW-620,> 100 µM
same,TGI,SW-620,> 100 µM
same,GI50,SNB-75,13.5 µM and 1.91 µM
same,LC50,"SNB-75; Homo sapiens, SNB-75",> 100 µM
same,TGI,"SNB-75; Homo sapiens, SNB-75",74.1 µM
same,GI50,Malme-3M,25.1 µM
same,CC50,Malme-3M,85.1 µM
same,TGI,Malme-3M,46.8 µM
same,GI50,SK-MEL-2,20.4 µM
same,LC50,SK-MEL-2,72.4 µM
same,TGI,SK-MEL-2,38.9 µM
same,GI50,OVCAR-3,18.6 µM
same,LC50 (50% net cell death),OVCAR-3,72.4 µM
same,TGI,OVCAR-3,36.3 µM
same,GI50,786-0,4.27 µM
same,CC50,786-0,55 µM
same,TGI,786-0,18.2 µM
same,Activity,Tubulin (Sus scrofa),> 10 µM
same,GI50,BT-549,19.1 µM
same,LC50 (50% net cell kill),BT-549,> 100 µM
same,TGI,BT-549,64.6 µM
same,Activity,MCF7 [2],6%
same,GI50,CCRF-CEM [3],5.89 µM
same,LC50,CCRF-CEM [3],> 100 µM
same,TGI,CCRF-CEM [3],60.3 µM
same,GI50,EKVX,4.79 µM
same,LC50 (50% net cell kill),EKVX,> 100 µM
same,TGI,EKVX,69.2 µM
same,GI50,SN12C,1.66 µM
same,LC50,SN12C,31.6 µM
same,TGI,SN12C,6.31 µM
same,GI50,TK-10,20.4 µM
same,CC50,TK-10,66.1 µM
same,TGI,TK-10,37.2 µM
same,GI50,PC-3,5.75 µM
same,LC50 (50% net cell death),PC-3,> 100 µM
same,TGI,PC-3,28.8 µM
same,GI50,DU-145,7.59 µM and 38 µM
same,CC50,DU-145,> 100 µM
same,GI50,NCI/ADR-RES,6.46 µM
same,LC50,NCI/ADR-RES,> 100 µM
same,TGI,NCI/ADR-RES,32.4 µM
same,GI50,MCF7 [4],6.5 µM
same,GI50,MCF7 [5],10.6 µM
same,RatioGI50,MCF7 [6],1.6
same,GI50,CCRF-CEM [7],4.7 µM
